Compound activity deposited in PubChem by Broad Institute.
Sampled rows, rich in hits. Any-hit rate of the full collection: about 2.2%.
SIRT5 block – SIRT5 desuccinylase inhibitors, primary screen, biochemical, fluorescence imaging, single point, set 5. Purified SirT5, succinyl-peptide AMC, trypsin-coupled fluorescence. actives 1.1% (n = 330,000). NAD-dependent protein deacylase sirtuin-5, mitochondrial (Homo sapiens), Q9NXA8. inhibition, % at 15 µM; in the data active means inhibition above about 15%
Target sequence (Q9NXA8 whole entry, looked up): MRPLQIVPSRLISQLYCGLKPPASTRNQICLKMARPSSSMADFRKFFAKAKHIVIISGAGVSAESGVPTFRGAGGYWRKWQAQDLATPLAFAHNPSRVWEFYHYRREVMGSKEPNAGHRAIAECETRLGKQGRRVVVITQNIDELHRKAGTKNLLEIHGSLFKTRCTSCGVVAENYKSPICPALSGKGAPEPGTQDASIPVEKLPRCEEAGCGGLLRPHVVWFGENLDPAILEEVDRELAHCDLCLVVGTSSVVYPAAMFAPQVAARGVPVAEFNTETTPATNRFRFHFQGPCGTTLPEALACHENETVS
FN deposit inh – inhibitors of fibronectin matrix deposition, primary screen, AH1F cells, Alexa488-fibronectin fluorescence, plate reader. actives 0.086% (n = 350,000). inhibition, % at 12.6 µM. AH1F fibroblasts, overnight;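 active means mean inhibition across replicates of 30% or more, regardless of how many single replicates reach that level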
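Assay system: AH1F fibroblast monolayer, labelled fibronectin deposition. Amount: 10000 cells per well. Also added: labelled fibronectin 24 nM. Compound: single-point pinned compound. Incubation: cell attachment 1 h, compound and FN exposure overnight. Detection: fluorescence after three HBSS washes, excitation 485 nm, emission 525 nm. Read-out: inhibition of fibronectin deposition signal.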
ERAP1 inh – human ERAP1 aminopeptidase inhibitors, primary screen, biochemical, single point, plate reader. recombinant ERAP1, Leu-AMC fluorescence, 60 min. actives 0.15% (n = 340,000). inhibition, % at 10.7 µM. Endoplasmic reticulum aminopeptidase 1 (Homo sapiens), Q9NZ08;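 active means mean replicate inhibition of at least 30%, or all replicates individually reaching that 30% level; inactive means mean below 30% and not every replicate reaching it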
PGC1a acetyl inh – inhibitors of PGC1a acetylation signal, primary screen, cell-based, U2OS, AlphaScreen, inhibitor mode | AlphaScreen anti-acetyl-lysine; with virally co-expressed GCN5 acetyltransferase | inhibition, % at 15.6 µM | actives 0.17% (n = 350,000) | AID 651687, 2012;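 active means every replicate shows inhibition of at least 40%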
FGF22 binding – binders of human FGF22 protein, primary screen, FGF22 synaptogenesis inhibitor project, biophysical, thermal shift, single point; activity (Tm shift, normalised), % at 9.99 µM; AID 651658, 2012; recombinant FGF22 thermal shift, SYPRO orange fluorescence; percent of sucrose octasulfate shift, DMSO zero; Fibroblast growth factor 22 (Homo sapiens), Q9HCT0; actives 1.5% (n = 340,000);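 active means mean Tm shift, scaled 0 neutral to 100 positive control, at about 1.3% or above, every replicate too, limit read from the data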
Target sequence (Q9HCT0 whole entry, looked up): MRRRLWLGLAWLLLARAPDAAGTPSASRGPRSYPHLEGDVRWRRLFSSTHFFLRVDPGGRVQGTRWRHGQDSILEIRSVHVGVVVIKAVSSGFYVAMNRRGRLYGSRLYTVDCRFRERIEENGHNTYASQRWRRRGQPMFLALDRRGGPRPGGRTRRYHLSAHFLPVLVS
Of the large screens only hits and unclear results are named; the others gave an inactive call.

CCOc1cc(/C=C/c2cccc[n+]2C)ccc1OCC(=O)Nc1ccc(C)cc1	ERAP1 inh 72.7 (no result: PGC1a acetyl inh)
O=C(c1cc(-c2ccc(Cl)cc2Cl)on1)N1CCCC1	FGF22 binding 43.6 (no result: SIRT5 block, PGC1a acetyl inh)
C[C@@H]1CN([C@@H](C)CO)C(=O)c2cc(N(C)C)ccc2O[C@H]1CN(C)Cc1ccccc1	none (no result: FN deposit inh)
Cc1cc(=O)[nH]c2c3ccccc3nn12	FGF22 binding 43.7 (no result: PGC1a acetyl inh)
O=C(CC(C(=O)O)P(=O)(c1ccccc1)c1ccccc1)c1ccccc1 (stereo not given)	FGF22 binding 43
C[C@@H]1CN([C@@H](C)CO)C(=O)c2cccc(NC(=O)c3ccc(-c4nccs4)cc3)c2O[C@H]1CN(C)CC1CCCCC1	none (no result: FN deposit inh)
Cc1ccccc1CS(=O)(=O)c1nnc([C@H](Cc2ccccc2)NC(=O)OC(C)(C)C)o1	PGC1a acetyl inh 54.9 (no result: FN deposit inh)
C[C@@H]1CCCCO[C@H](CN(C)Cc2ccccc2)[C@@H](C)CN([C@@H](C)CO)C(=O)c2cc(NC(=O)CCCCCC(=O)Nc3ccccc3N)ccc2O1	none
O=C(c1ccc([N+](=O)[O-])cc1)N1CCSC1c1ccc(Cl)cc1 (stereo not given)	FGF22 binding 42.9 (no result: PGC1a acetyl inh)
COc1ccc(S(=O)(=O)N(C)C[C@@H]2Oc3cc(C#CC4CCCC4)ccc3S(=O)(=O)N([C@@H](C)CO)C[C@H]2C)cc1	SIRT5 block 15.6
C[C@@H]1CCCCO[C@@H](CN(C)C(=O)Cc2ccccc2)[C@@H](C)CN([C@@H](C)CO)C(=O)c2cc(NS(=O)(=O)c3ccc(F)cc3)ccc2O1	none (no result: SIRT5 block, FN deposit inh, ERAP1 inh)
C[C@H]1CN([C@@H](C)CO)C(=O)c2cccc(NC(=O)Nc3ccc(C(F)(F)F)cc3)c2O[C@H]1CN(C)S(=O)(=O)c1ccc(F)cc1	SIRT5 block 16 (no result: FN deposit inh)
CCCOC(=O)c1c(NC(=O)CCC(=O)O)sc2c1CCCCC2	none
C[C@@H]1CN([C@@H](C)CO)C(=O)c2cc(NC(=O)Nc3ccc(F)cc3)ccc2O[C@H]1CN(C)C(=O)Nc1ccc2c(c1)OCO2	none (no result: FN deposit inh, FGF22 binding)
COc1ccc(S(=O)(=O)Nc2ccc3c(c2)C(=O)N([C@@H](C)CO)C[C@@H](C)[C@@H](CN(C)S(=O)(=O)c2ccccc2)OCCCC[C@@H](C)O3)cc1	SIRT5 block 20 (no result: FN deposit inh)
C[C@@H]1CCCCO[C@@H](CN(C)C(=O)Nc2cccc3ccccc23)[C@H](C)CN([C@H](C)CO)C(=O)c2cc(NS(=O)(=O)c3ccc(Cl)cc3)ccc2O1	FGF22 binding 2.1
C=C[C@]1(C)C=C2C(=O)C[C@H]3C(C)(C)CCC[C@]3(C(=O)O)[C@@]2(O)CC1	none (no result: SIRT5 block)
C/C(N)=C(/C#N)C(=O)CSc1cc(C)c2ccccc2n1	FGF22 binding 43
O=C(CN1CCN(Cc2ccccc2)CC1)N1N=CCC1c1ccccc1 (stereo not given)	none
COc1ccccc1CN(C)C[C@@H]1OCc2ccccc2-c2c(n(C)c3ccccc23)C(=O)N([C@H](C)CO)C[C@@H]1C	none
COc1ccc(CN2C[C@H](C)[C@H](OC)CN(C)C(=O)c3cc(NC(=O)C4CC4)ccc3OC[C@@H]2C)cc1	none (no result: SIRT5 block, ERAP1 inh, FGF22 binding)
O=C(O)C1CSC(c2ccco2)N1 (stereo not given)	SIRT5 block 16 (no result: PGC1a acetyl inh, FGF22 binding)
COC(=O)[C@]12CCCCC=C1N(CCC1=CCCCC1)C(=O)[C@H](CC(=O)NCCc1ccccc1OC)C2	SIRT5 block 16 (no result: PGC1a acetyl inh)
C[C@@H]1CN([C@H](C)CO)C(=O)c2cc(NS(=O)(=O)c3cccs3)ccc2O[C@@H](C)CCCCO[C@H]1CN(C)Cc1ccccc1	none
O=C1/C(=C/c2ccc([N+](=O)[O-])cc2)Oc2cc(O)ccc21	SIRT5 block 16 (no result: PGC1a acetyl inh)
COC(=O)C1=C(C)NC(=O)/C1=C\c1cc(C)n(-c2ccccc2)c1C	FGF22 binding 43.1
O=Cc1s/c(=N\S(=O)(=O)c2ccccc2)n(CCCCl)c1Cl	FN deposit inh 52.3 (no result: PGC1a acetyl inh)
O=C(c1ccc([N+](=O)[O-])cc1)N(c1ccccn1)c1ccccn1	SIRT5 block 20 (no result: PGC1a acetyl inh)
CCN(CC)S(=O)(=O)c1ccc(/C=C/C(=O)OCC(=O)Nc2ccc(C(N)=O)cc2)cc1	FGF22 binding 43 (no result: PGC1a acetyl inh)
O=C(Cc1cccc(C(F)(F)F)c1)OCC(=O)N1CCN(S(=O)(=O)c2ccc(Cl)cc2)CC1	none (no result: PGC1a acetyl inh)
O=C(NCc1cc(C(F)(F)F)ccc1Cl)c1cccc2c1C(=O)c1ccc(N3CCC(N4CCCCC4)CC3)cc1S2(=O)=O	none (no result: PGC1a acetyl inh)
O=C(Nc1ccccc1)N1C[C@@H]2[C@H](c3ccccc31)[C@@H](CO)N2CC1CCCC1	SIRT5 block 19 (no result: FN deposit inh)
OC[C@@H]1[C@@H](c2ccc(C#CC3(O)CCCC3)cc2)[C@H]2CN(Cc3cncnc3)CCCCN12	none (no result: SIRT5 block, ERAP1 inh, FGF22 binding)
C[C@H]1CCCCO[C@H](CN(C)C(=O)Nc2ccccc2)[C@@H](C)CN([C@@H](C)CO)C(=O)c2cc(NS(=O)(=O)c3ccc(Cl)cc3)ccc2O1	none
COc1ccc(S(=O)(=O)N2C[C@H](O)COC[C@H]3O[C@@H](CC(=O)NCc4ccc(Cl)c(Cl)c4)CC[C@@H]32)cc1	none
Cc1cccc(CN(C)C[C@@H]2OCc3cnnn3CCCC(=O)N([C@H](C)CO)C[C@@H]2C)c1	SIRT5 block 15.3
C[C@@H]1CN([C@@H](C)CO)C(=O)c2cc(C#CC3CC3)cnc2O[C@@H]1CN(C)C(=O)C1CCCCC1	none (no result: SIRT5 block, FN deposit inh, ERAP1 inh, FGF22 binding)
O=C(COC(=O)CC1CC2CCC1C2)NCc1ccc(Cl)cc1 (stereo not given)	none (no result: SIRT5 block, FN deposit inh, FGF22 binding)
C[C@@H]1CN([C@@H](C)CO)C(=O)c2cc(-c3ccccc3)cnc2O[C@@H]1CN(C)Cc1ccccc1	FN deposit inh 38.5
CCN1C(=O)S/C(=C/c2ccc(Oc3ccc([N+](=O)[O-])cn3)c(OC)c2)C1=O	FGF22 binding 43 (no result: PGC1a acetyl inh)
CN(C)C(=O)c1ccc(-c2ccc([C@H]3[C@@H](CO)N4CCCCN(CCC(F)(F)F)C[C@@H]34)cc2)cc1	none (no result: FN deposit inh)
CC1=C/C(=N\OS(=O)(=O)c2ccccc2)C(C)=CC1=O	PGC1a acetyl inh 60 (no result: FN deposit inh, FGF22 binding)
CC(=O)N(C)C[C@@H]1Oc2cc(C#Cc3ccccn3)ccc2S(=O)(=O)N([C@@H](C)CO)C[C@@H]1C	none (no result: FN deposit inh)
Cc1ccc(CNC(=O)CNC(=O)[C@@H]2Cc3ccccc3CN2)cc1	SIRT5 block 36.6
CC(O)CNc1nc(Cl)c(C#N)s1 (stereo not given)	FGF22 binding 43
C[C@@H]1CN([C@@H](C)CO)C(=O)c2cc(-c3ccccc3)cnc2O[C@H]1CN(C)Cc1ccccc1	none
CCN(CC)CC(O)Cn1c(-c2ccccc2Cl)nc2ccccc21 (stereo not given)	none (no result: SIRT5 block)
NC(=S)N=Nc1c(O)n(CC(=O)Nc2ccccc2)c2ccccc12	none
Cc1nn(CC(=O)NC2CC2)c(C)c1S(=O)(=O)N(C)C	FGF22 binding 43 (no result: SIRT5 block)
CCC(=O)N(C)C[C@@H]1Oc2ncc(C#Cc3ccncc3)cc2C(=O)N([C@H](C)CO)C[C@@H]1C	none
